Measured values: ChEMBL document CHEMBL3392964, “Design, synthesis, and evaluation of novel imidazo[1,2-a][1,3,5]triazines and their derivatives as focal adhesion kinase inhibitors with antitumor activity” (J Med Chem, 2015)
pIC50: −log10 of the molar value. Activity calls are given as the source filed them. No cut-off for these calls is given here.

Key:
U-87 MG [1] = assay: Induction of apoptosis in human U87MG cells assessed as early apoptotic cells at 1 uM after 24 hrs by Annexin V-PE/7-AAD staining-based FACS analysis (reference value: 0.691%); format: functional, U-87MG ATCC
Focal adhesion kinase 1 [2] = target: T1, Focal adhesion kinase 1 (Homo sapiens, UniProt Q05397); assay: Inhibition of FAK phosphorylation at tyrosine 397 in human U87MG cells at 0.1 to 10 uM after 48 hrs by FACEFAK ELISA; format: cell-based; settings: U-87MG ATCC
T1 sequence (Q05397 2-1052 limits assumed): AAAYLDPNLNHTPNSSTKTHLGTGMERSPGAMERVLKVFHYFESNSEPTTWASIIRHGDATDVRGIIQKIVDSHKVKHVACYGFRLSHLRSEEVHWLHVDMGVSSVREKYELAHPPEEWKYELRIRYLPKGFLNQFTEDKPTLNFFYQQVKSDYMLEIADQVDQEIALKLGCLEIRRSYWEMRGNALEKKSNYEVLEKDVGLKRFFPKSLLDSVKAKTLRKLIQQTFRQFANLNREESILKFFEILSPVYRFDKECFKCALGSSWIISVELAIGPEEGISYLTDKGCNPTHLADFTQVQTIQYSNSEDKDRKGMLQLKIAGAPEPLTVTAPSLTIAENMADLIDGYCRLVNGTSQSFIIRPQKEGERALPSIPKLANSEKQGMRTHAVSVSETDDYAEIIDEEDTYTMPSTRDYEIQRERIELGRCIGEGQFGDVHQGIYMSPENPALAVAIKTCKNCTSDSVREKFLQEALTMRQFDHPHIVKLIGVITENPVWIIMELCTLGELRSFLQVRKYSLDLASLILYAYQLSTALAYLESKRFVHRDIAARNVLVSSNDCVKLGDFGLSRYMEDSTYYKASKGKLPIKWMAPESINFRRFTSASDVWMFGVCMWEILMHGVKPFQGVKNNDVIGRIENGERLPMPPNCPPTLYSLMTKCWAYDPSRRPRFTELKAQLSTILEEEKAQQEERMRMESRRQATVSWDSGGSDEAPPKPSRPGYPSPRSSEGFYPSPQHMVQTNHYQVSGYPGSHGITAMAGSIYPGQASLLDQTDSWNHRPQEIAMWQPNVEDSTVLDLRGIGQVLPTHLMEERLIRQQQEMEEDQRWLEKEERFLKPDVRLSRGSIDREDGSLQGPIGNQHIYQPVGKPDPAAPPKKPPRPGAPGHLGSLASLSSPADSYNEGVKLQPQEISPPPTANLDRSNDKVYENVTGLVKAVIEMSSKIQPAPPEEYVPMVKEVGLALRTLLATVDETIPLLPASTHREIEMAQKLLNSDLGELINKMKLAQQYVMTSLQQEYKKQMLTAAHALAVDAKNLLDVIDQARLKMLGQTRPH
Outline: (§1)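 Cells were grown in DMEM with 10% FBS, seeded at 3 × 10^3 per well and treated for 48 h at 0.1, 1 and 10 μM. They were then fixed in 4% formaldehyde and probed with anti-phospho-Tyr397 FAK or total-FAK antibody plus an HRP secondary, read at 450 nm. Signal was normalised to total FAK and to crystal-violet cell number (595 nm). Values are fold decrease versus control, mean of triplicate readings from three independent experiments.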

[3] = Cell cycle arrest in human HCT116 cells assessed as accumulation at S phase at 0.3 uM after 24 hrs by propidium iodide staining-based flow cytometry (reference value: 17.7%); format: functional; settings: HCT-116
Outline: (§2)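 Cells plated at 10^5 per well, left overnight, then exposed 24 h to compound or vehicle; stained 15 min at 37 °C with propidium iodide/Triton buffer; DNA content by flow cytometry, phase distribution fitted by Dean–Jett–Fox; HCT-116 at 0.3–0.5 μM, U87-MG at 0.3–3 μM; significance by unpaired Student's t test; one representative experiment.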

Focal adhesion kinase 1 [4] = target: T1, Focal adhesion kinase 1; assay: Inhibition of FAK phosphorylation at tyrosine 397 in human MDA-MB-231 cells at 0.1 to 10 uM after 48 hrs by FACEFAK ELISA; format: cell-based; outline: as §1
[5] = Cell cycle arrest in human HCT116 cells at < 0.3 uM after 24 hrs by propidium iodide staining-based flow cytometry; format: functional; settings: HCT-116; outline: as §2
U-87MG ATCC [6] = assay: (§3) Inhibition of colony formation in human U87MG cells after 2 weeks by crystal violet staining-based assay; format: functional, cell-based
Outline: (§4)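 Seeding: 250 cells per well for HCT-116, 300 for U87MG, MDA-MB-231 and PC-3; incubated overnight, then exposed to a range of concentrations for 2 weeks. Fixed in 4% paraformaldehyde 30 min at room temperature, stained with 0.1% crystal violet. Colonies over 50 cells counted; colony formation rate calculated; IC50 by nonlinear regression.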

[7] = as §3; format: functional, cell-based, U-87MG ATCC; settings: U-87 MG, 336 h; outline: as §4
[8] = Antiproliferative activity against human U87MG cells after 48 hrs by WST-1 assay; format: functional, cell-based, U-87MG ATCC; settings: U-87 MG
Outline: (§5)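 Exponentially growing cells in DMEM/10% FBS seeded at 5 × 10^3 per well, left overnight, then exposed 48 h to compounds diluted from DMSO; WST-1 added for 2 h, absorbance at 450 nm (reference 620 nm); viability as ratio to DMSO controls; three independent experiments, triplicate points; IC50 by nonlinear regression (log inhibitor vs normalized response, variable slope).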

U-87 MG [9] = assay: Induction of apoptosis in human U87MG cells assessed as late apoptotic cells at 1 uM after 24 hrs by Annexin V-PE/7-AAD staining-based FACS analysis (reference value: 1.59%); format: functional, U-87MG ATCC
[10] = Cell cycle arrest in human U87MG cells assessed as accumulation at G0/G1 phase at 1 uM after 24 hrs by propidium iodide staining-based flow cytometry (reference value: 61.7%); format: functional; settings: U-87MG ATCC; outline: as §2
HCT-116 [11] = assay: Induction of apoptosis in human HCT116 cells assessed as apoptotic cells at 0.3 uM after 24 hrs by Annexin V-PE/7-AAD staining-based FACS analysis relative to control; format: functional
[12] = Antiproliferative activity against human PC3 cells after 48 hrs by WST-1 assay; format: functional, cell-based; settings: PC-3, 48 h; outline: as §5
HCT-116 [13] = assay: Induction of apoptosis in human HCT116 cells assessed as early apoptotic cells at 0.3 uM after 24 hrs by Annexin V-PE/7-AAD staining-based FACS analysis (reference value: 4.68%); format: functional
HCT-116 [14] = assay: Induction of apoptosis in human HCT116 cells at < 0.3 uM after 24 hrs by Annexin V-PE/7-AAD staining-based FACS analysis; format: functional, cell-based
[15] = Antimigratory activity in human U87MG cells at 1 uM […] by transwell membrane assay; format: functional, U-87MG ATCC
Focal adhesion kinase 1 [16] = target: T1, Focal adhesion kinase 1; assay: Inhibition of FAK phosphorylation at tyrosine 397 in human PC3 cells at 0.1 to 10 uM after 48 hrs by FACEFAK ELISA; format: cell-based; settings: PC-3; outline: as §1
MDA-MB-231 [17] = assay: Inhibition of colony formation in human MDA-MB-231 cells after 2 weeks by crystal violet staining-based assay; format: functional, cell-based; outline: as §4
[18] = Cell cycle arrest in human HCT116 cells assessed as accumulation at G2/M phase at 0.3 uM after 24 hrs by propidium iodide staining-based flow cytometry (reference value: 14.6%); format: functional; settings: HCT-116; outline: as §2
HCT-116 [19] = assay: (§6) Inhibition of colony formation in human HCT116 cells after 2 weeks by crystal violet staining-based assay; format: functional, cell-based; outline: as §4
[20] = as §6; format: functional, cell-based; settings: HCT-116, 336 h; outline: as §4
[21] = (§7) Inhibition of colony formation in human PC3 cells after 2 weeks by crystal violet staining-based assay; format: functional, cell-based; settings: PC-3, 336 h; outline: as §4
PC-3 = assay: as §7; format: functional, cell-based; outline: as §4
HCT-116 [22] = assay: Induction of apoptosis in human HCT116 cells assessed as necrotic cells at 0.3 uM after 24 hrs by Annexin V-PE/7-AAD staining-based FACS analysis (reference value: 0.885%); format: functional
Focal adhesion kinase 1 [23] = target: T1, Focal adhesion kinase 1; assay: Inhibition of FAK phosphorylation at tyrosine 397 in human HCT116 cells at 0.1 to 10 uM after 48 hrs by FACEFAK ELISA; format: cell-based; settings: HCT-116; outline: as §1
[24] = Cell cycle arrest in human U87MG cells assessed as accumulation at G2/M phase at 1 uM after 24 hrs by propidium iodide staining-based flow cytometry (reference value: 20%); format: functional; settings: U-87MG ATCC; outline: as §2
U-87 MG [25] = assay: Reduction of cell adherence in human U87MG cells at 1 uM after 30 mins by toluidine blue staining-based […]; format: functional, U-87MG ATCC; set-up: scale not given: the % may be the effect or the level left
Outline: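 U87-MG cells grown in 10% serum, trypsinised, diluted to 100 000 cells/mL in 10% serum medium, then treated 30 min with compound or DMSO. 20 000 cells per well allowed to attach 1 h. Fixed in 4% paraformaldehyde 30 min, stained with 0.1% toluidine blue in 4% PFA 30 min, washed, OD read at 620 nm for attached cells.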

U-87 MG [26] = assay: Induction of apoptosis in human U87MG cells assessed as viable cells at 1 uM after 24 hrs by Annexin V-PE/7-AAD staining-based FACS analysis (reference value: 96.7%); format: functional, U-87MG ATCC; settings: read-out: Activity
[27] = Cell cycle arrest in human U87MG cells assessed as accumulation at S phase at 1 uM after 24 hrs by propidium iodide staining-based flow cytometry (reference value: 16%); format: functional; settings: U-87MG ATCC; outline: as §2
MDA-MB-231 [28] = assay: Antiproliferative activity against human MDA-MB-231 cells after 48 hrs by WST-1 assay; format: functional, cell-based; settings: MDA-MB-231, 48 h; outline: as §5
HCT-116 [29] = assay: Induction of apoptosis in human HCT116 cells assessed as late apoptotic cells at 0.3 uM after 24 hrs by Annexin V-PE/7-AAD staining-based FACS analysis (reference value: 1.22%); format: functional
U-87 MG [30] = assay: Induction of apoptosis in human U87MG cells assessed as necrotic cells at 1 uM after 24 hrs by Annexin V-PE/7-AAD staining-based FACS analysis (reference value: 1.06%); format: functional, U-87MG ATCC
U-87MG ATCC [31] = assay: Antimigratory activity in human U87MG cells after 30 mins by boyden chamber assay; format: functional, cell-based
[32] = Cell cycle arrest in human U87MG cells at < 1 uM after 24 hrs by propidium iodide staining-based flow cytometry; format: functional; settings: U-87MG ATCC; outline: as §2
HCT-116 [33] = assay: Induction of apoptosis in human HCT116 cells assessed as viable cells at 0.3 uM after 24 hrs by Annexin V-PE/7-AAD staining-based FACS analysis (reference value: 93.2%); format: functional; settings: HCT-116, 24 h, read-out: Activity
[34] = Cell cycle arrest in human HCT116 cells assessed as accumulation at G0/G1 phase at 0.3 uM after 24 hrs by propidium iodide staining-based flow cytometry (reference value: 63.8%); format: functional; settings: HCT-116; outline: as §2
[35] = Antiproliferative activity against human HCT116 cells after 48 hrs by WST-1 assay; format: functional, cell-based; settings: HCT-116, 48 h; outline: as §5

- inhibition (Focal adhesion kinase 1 [2]): Active
- inhibition (Focal adhesion kinase 1 [4]): Active
- pIC50 [7]: 6.72
- inhibition (Focal adhesion kinase 1 [16]): Active
- pIC50 (MDA-MB-231 [17]; MDA-MB-231, 336 h): 5.72
- pIC50 [20]: 6.64
- pIC50 [21]: 6.59
- inhibition (Focal adhesion kinase 1 [23]): Active
- pIC50 (MDA-MB-231 [28]): 5.55
Compound: CNC(=O)c1ccccc1Nc1nc(Nc2ccc(N3CCOCC3)cc2OC)ncc1Cl
- Activity (U-87 MG [1]): 3.12%
- Activity [3]: 10.4%
- Activity [5]: Active
- inhibition (U-87MG ATCC [6]): Dose-dependent effect
- pIC50 [8]: 5.92
- Activity (U-87 MG [9]): 0.596%
- Activity [10]: 49.9%
- Activity (HCT-116 [11]): 41.8%
- pIC50 [12]: 5.80
- Activity (HCT-116 [13]): 12.3%
- Activity (HCT-116 [14]): Active
- Activity [15]: 25.5%
- inhibition (MDA-MB-231 [17]): Dose-dependent effect
- Activity [18]: 54.4%
- inhibition (HCT-116 [19]): Dose-dependent effect
- inhibition (PC-3): Dose-dependent effect
- Activity (HCT-116 [22]): 13.1%
- Activity [24]: 40.8%
- Activity (U-87 MG [25]): 36%
- viability at 1 µM (U-87 MG [26]): 95.4%
- Activity [27]: 7.11%
- Activity (HCT-116 [29]): 32%
- Activity (U-87 MG [30]): 0.9%
- Activity (U-87MG ATCC [31]): Dose-dependent effect
- Activity [32]: Active
- viability at 0.3 µM (HCT-116 [33]): 42.7%
- Activity [34]: 31.3%
- pIC50 [35]: 6.40
